M5 PAM: human M5 muscarinic receptor positive allosteric modulators, primary screen, CHO-K1 cells, Fluo-8 calcium fluorescence. Muscarinic acetylcholine receptor M5 (Homo sapiens), P08912. CHO-K1 hM5, ACh EC20 PAM; 0% = ACh EC20, 100% = ACh EC100. activation, % at 3 µM. actives 0.3% (n = 360,000). AID 624038, 2012;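 active = activation above the run cutoff, the mean activation of all test compounds plus 3 SD, cut at about 18% in these data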
Target sequence (P08912 whole entry, looked up): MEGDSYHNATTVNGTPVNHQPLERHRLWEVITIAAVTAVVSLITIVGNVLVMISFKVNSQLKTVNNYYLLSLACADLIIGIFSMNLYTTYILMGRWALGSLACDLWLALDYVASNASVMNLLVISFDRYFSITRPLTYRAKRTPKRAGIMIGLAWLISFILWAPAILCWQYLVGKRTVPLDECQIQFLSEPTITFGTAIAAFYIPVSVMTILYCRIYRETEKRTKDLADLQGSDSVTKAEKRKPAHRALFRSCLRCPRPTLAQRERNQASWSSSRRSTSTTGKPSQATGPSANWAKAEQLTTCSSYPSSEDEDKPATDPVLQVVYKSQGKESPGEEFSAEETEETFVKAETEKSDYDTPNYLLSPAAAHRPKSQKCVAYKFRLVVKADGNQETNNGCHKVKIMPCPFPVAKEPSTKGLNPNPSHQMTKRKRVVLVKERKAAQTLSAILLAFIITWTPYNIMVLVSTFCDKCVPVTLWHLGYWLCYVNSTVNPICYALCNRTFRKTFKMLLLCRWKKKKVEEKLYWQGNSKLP
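Measured by: Fluo-8 calcium fluorescence; material: human M5 receptor in CHO-K1 cells; schedule: Post-acetylcholine fluorescence recording 140 s; benchmarks: low control EC20 acetylcholine (0%), high control EC100 acetylcholine (100%); read-out: Max/basal fluorescence ratio as % of EC20–EC100 ACh window; compound: single dose, 3 µM nominal final test concentration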
CHRM4 agonist: human M4 muscarinic receptor agonists, primary screen, CHO-K1 cells, Fluo-8 calcium fluorescence. activation, % at 3 µM. CHO-K1 hM4/Gqi5; vehicle 0%, full acetylcholine response 100%. Muscarinic acetylcholine receptor M4 (Homo sapiens), P08173. actives 0.14% (n = 360,000);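 active = activation above the run mean over all test wells plus 3 SD, cut at about 32% in these data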;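 note: peak over basal fluorescence ratio per well then scaled between controls; 0% = DMSO wells and 100% = acetylcholine at EC100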
M4 antag: human M4 muscarinic receptor antagonists, primary screen, CHO cells, Fluo-8 calcium fluorescence; actives 0.73% (n = 360,000); CHO-hM4 cells, ACh EC80; inhibition, % at 3 µM;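 active = inhibition above its plate's cutoff, the mean inhibition of sample wells plus 3 SD, cut at about 27% in these data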;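 note: 0% = acetylcholine EC80 with DMSO and 100% = DMSO without agonist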
CHRM4 PAM: human M4 muscarinic receptor positive allosteric modulators, primary screen, CHO-K1 cells, Fluo-8 calcium fluorescence; Muscarinic acetylcholine receptor M4 (Homo sapiens), P08173; CHO-K1 hM4/Gqi5, ACh EC20; 0% = ACh EC20, 100% = maximal ACh; activation, % at 3 µM; actives 0.4% (n = 360,000); AID 624126, 2012;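 active = activation above its plate's cutoff, the mean activation of sample wells plus 3 SD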
M5 antag: human M5 muscarinic receptor antagonists, primary screen, CHO cells, Fluo-8 calcium fluorescence; Muscarinic acetylcholine receptor M5 (Homo sapiens), P08912; CHO-hM5 cells, ACh EC80; inhibition, % at 3 µM; actives 0.59% (n = 360,000);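 active = inhibition above a per-plate cutoff, the mean of that plate's test compounds plus 3 SD, cut at about 27% in these data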;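 note: 0% = acetylcholine EC80 with DMSO and 100% = DMSO without agonist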
CHRM5 agonist: human M5 muscarinic receptor agonists, primary screen, CHO-K1 cells, Fluo-8 calcium fluorescence; CHO-K1 hM5 cells; 0% DMSO wells, 100% maximal acetylcholine response; activation, % at 3 µM; actives 0.19% (n = 360,000);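 active = activation above the run's mean over test compounds plus 3 SD, cut at about 23% in these data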;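 note: signal is peak over basal fluorescence ratio across the kinetic read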
Active calls of the source: *. The list is not random: actives were taken first. Their share in the collection is about 1.8%.

SMILES | M5 PAM | CHRM4 agonist | M4 antag | CHRM4 PAM | M5 antag | CHRM5 agonist
COc1ccc(-n2nnnc2C(c2ccccc2OC(F)(F)F)N2CCC(n3c(=O)[nH]c4ccccc43)CC2)cc1 (stereo unspecified) | -14.8 | 3.5 | -0.1 | 0.7 | 12.0 | 1.5
CCN1/C(=C\C=C\C2=[N+](CC)c3ccccc3C2(C)C)C(C)(C)c2ccccc21 | -51.9 | 251.6* | 91.7* | -20.5 | 93.7* | 301.7*
COC(=O)C1=C(c2ccc(F)cc2OCc2ccccc2)C[C@@H]2CC[C@H]1N2C(=O)N1CCC(C)CC1 | -34.8 | 0.9 | 38.0* | -16.4 | 15.0 | -8.7
COC(=O)C1=C(c2cc3ccccc3o2)C[C@@H]2CC[C@H]1N2C(=O)NCc1ccc(C(F)(F)F)cc1 | -0.5 | 0.3 | 11.3 | -5.4 | 11.2 | -3.8
Cc1ccc(-[n+]2c(Cc3nn(-c4ccccc4)c(C)[n+]3-c3ccc(C)cc3)nn(-c3ccccc3)c2C)cc1 | -4.8 | -0.3 | -0.9 | 3.2 | 9.4 | -2.4
CCOC(=O)[C@@]1(C#N)[C@@H]2C=CC(C(N)=O)=CN2[C@@H](C(N)=O)[C@@H]1c1cccc(Cl)c1 | 31.4* | 2.0 | -14.5 | 2.7 | -12.7 | -3.8
CCOC(=O)[C@]12Cc3cc(C)ccc3[C@H]1N(Cc1ccccc1)C(=O)c1ccccc12 | -24.5 | 5.3 | 3.9 | -4.2 | 18.3 | -7.7
COC(=O)C1=C(c2cccc(OCc3ccccc3)c2)C[C@@H]2CC[C@H]1N2C(=O)NCCc1ccc(F)cc1 | -19.7 | 3.6 | 39.8* | -15.8 | 4.2 | -7.6
CCOC(=O)[C@]1(C#N)[C@@H]2C=CC(C(N)=O)=CN2[C@@H](C(N)=O)[C@@H]1c1ccc(F)cc1 | 0.4 | 1.4 | -5.5 | 24.1 | 6.3 | -4.8
CC(C)(C)c1ccc(C(=O)C2CCCN(Cc3ccon3)C2)cc1 (stereo unspecified) | -1.4 | 4.1 | -2.2 | -5.9 | -2.6 | 0.1
O=[N+]([O-])c1cc(O)c(O)c([N+](=O)[O-])c1 | -3.5 | 1.0 | 5.2 | -0.4 | 7.9 | -0.5
COc1cc(C(=O)OC2C[C@H]3CC[C@@H](C2)N3)ccc1O (stereo partly specified) | -7.7 | 0.5 | 38.2* | -15.6 | 2.4 | -8.3
CCCC[N+]12CCC(CC1)C(C(O)(c1ccccc1)c1ccccc1)C2 (stereo unspecified) | -23.0 | -0.1 | 20.1 | -33.7 | 7.8 | -22.0
CCOC(=O)[C@]12Cc3cc(C)ccc3[C@H]1N(C(C)C)C(=O)c1ccccc12 | 22.0* | -2.0 | -8.5 | 20.3 | -11.5 | -2.5
c1ccc(C(OCCN2CCN(c3ncccn3)CC2)c2ccccc2)cc1 | -21.0 | 2.6 | -4.1 | -6.0 | 22.9 | -15.6
Cc1ccc(S(=O)(=O)NCCC(=O)Nc2ccc(Cl)cc2C(=O)c2ccccc2)cc1 | -5.7 | -3.1 | -4.1 | -9.2 | -6.4 | -2.3
N#Cc1ccccc1Cn1cc(C(=O)c2cccs2)c2ccccc21 | -16.8 | 0.3 | -13.0 | -4.7 | 6.3 | -2.6
C#CCOC(=O)C1=CCCN(C)C1 | -15.7 | 69.6* | 73.9* | -18.8 | 96.9* | 97.3*
CC(C)[N+](C)(CCC(C(N)=O)(c1ccccc1)c1ccccc1)C(C)C | -18.4 | -0.2 | 99.7* | -18.0 | 98.7* | -1.4
CN1CCN(c2ccc([N+](=O)[O-])c(Sc3ccccn3)c2)CC1 | 28.3* | 0.7 | -14.2 | 23.6 | -13.2 | -15.5
O=C1CC(N2CC2)C(=O)N1c1ccccc1 (stereo unspecified) | -6.3 | 1.4 | -8.9 | 0.5 | 8.4 | 0.3
